Assay results from ChEMBL document CHEMBL3351484, “Positive allosteric modulators of 2-amino-3-(3-hydroxy-5-methylisoxazol-4-yl)propionic acid receptors belonging to 4-cyclopropyl-3,4-dihydro-2h-1,2,4-pyridothiadiazine dioxides and diversely chloro-substituted 4-cyclopropyl-3,4-dihydro-2H-1,2,4-benzothiadiazine 1,1-dioxides” (J Med Chem, 2014).
Active and inactive are the calls of the source. No cut-off for these calls is given here.

Experiments:
Primary neuron [1] = assay: Positive allosteric modulation of AMPA receptor in rat embryonic cortex primary neuronal culture assessed as maximal increase in AMPA-induced membrane depolarization normalized to AMPA-evoked response by microplate reader; format: cell membranes
Procedure, shortened: (§1)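 Primary cultures of rat embryonic cortical neurons; depolarization evoked by 300 μM AMPA read with fluorescent membrane potential dyes on an imaging plate reader. EC2× is the modulator level doubling the AMPA response (geometric mean, 95% CI).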

[2] = Positive allosteric modulation of AMPA receptor in rat embryonic cortex primary neuronal culture assessed as increase in AMPA-induced membrane depolarization by microplate reader; format: cell membranes; conditions: primary neuron; procedure, shortened: as §1
Primary neuron [3] = assay: Potentiation of AMPA receptor in rat embryonic cortex primary neuronal culture assessed as concentration required to 2-fold increase in AMPA-induced membrane depolarization by microplate reader; format: cell membranes; procedure, shortened: as §1
Rattus norvegicus [4] = species on record: Rattus norvegicus; assay: Positive allosteric modulation of AMPA receptor in rat hippocampal slice assessed as increase in AMPA-mediated presynaptic noradrenaline release; format: tissue-based; set-up: concentration or dose not given beside the values; conditions: Hippocampus
Procedure, shortened: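 Rat hippocampal slices, [3H]noradrenaline release evoked by (S)-AMPA 10 μM, modulator at 300 μM; release given as percent of (S)-AMPA alone taken as 100%.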

Glutamate receptor 2 = Glutamate receptor 2 (Homo sapiens, UniProt P42262); assay: Binding affinity to GluA2-LBD-L483Y-N754S complex (unknown origin) by isothermal titration calorimetry
Glutamate receptor 2, sequence (P42262 whole entry, the tested form may be a part): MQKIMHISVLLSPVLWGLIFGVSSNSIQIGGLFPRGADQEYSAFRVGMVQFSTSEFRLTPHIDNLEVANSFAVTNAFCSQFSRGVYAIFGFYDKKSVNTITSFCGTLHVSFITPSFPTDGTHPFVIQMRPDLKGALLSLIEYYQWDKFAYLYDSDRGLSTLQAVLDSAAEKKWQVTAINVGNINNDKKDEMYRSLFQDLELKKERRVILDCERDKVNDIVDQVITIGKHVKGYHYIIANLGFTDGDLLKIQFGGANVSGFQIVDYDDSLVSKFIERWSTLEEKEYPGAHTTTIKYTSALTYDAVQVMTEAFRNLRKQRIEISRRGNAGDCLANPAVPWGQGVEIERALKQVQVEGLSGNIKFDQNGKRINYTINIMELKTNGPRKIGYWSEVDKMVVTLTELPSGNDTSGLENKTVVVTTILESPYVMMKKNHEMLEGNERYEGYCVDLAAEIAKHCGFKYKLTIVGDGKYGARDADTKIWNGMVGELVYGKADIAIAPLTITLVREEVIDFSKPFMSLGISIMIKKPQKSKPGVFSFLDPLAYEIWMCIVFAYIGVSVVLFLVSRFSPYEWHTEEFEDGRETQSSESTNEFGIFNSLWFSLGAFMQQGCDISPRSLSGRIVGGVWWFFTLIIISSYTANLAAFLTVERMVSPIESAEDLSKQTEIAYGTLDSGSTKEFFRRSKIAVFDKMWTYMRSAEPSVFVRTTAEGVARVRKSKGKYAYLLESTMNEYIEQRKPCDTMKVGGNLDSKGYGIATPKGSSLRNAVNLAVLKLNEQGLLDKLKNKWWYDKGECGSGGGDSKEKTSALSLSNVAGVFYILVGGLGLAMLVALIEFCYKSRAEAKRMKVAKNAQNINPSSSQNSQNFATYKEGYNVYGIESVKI
Procedure, shortened: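 Direct ITC titration at 25 °C. 20 × 2 μL injections at 3 min, the first 0.4 μL. First point discarded and dilution heat subtracted before a single-site fit. Mean of three titrations.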

Hippocampus [5] = assay: Potentiation of high-frequency stimulation-induced synaptic response in Wistar rat hippocampal dentate gyrus assessed as increase in long-term potentiation at 10 mg/kg, ip after 1 hr; format: functional, organism-based; set-up: dose 10 mg/kg
Procedure, shortened: (§2)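 Anesthetized Wistar rats dosed ip; perforant-path stimulation with dentate gyrus responses. 1 h after dosing, LTP induced by tetanic high-frequency stimulation and responses followed 3 h; eight responses averaged (every 2 min), normalized to 60 min baseline. n = 8 per group; Dunnett test after two-way ANOVA versus vehicle.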

Rattus norvegicus [6] = species on record: Rattus norvegicus; assay: Positive allosteric modulation of AMPA receptor in rat hippocampal slice assessed as half-width of AMPA-mediated […] postsynaptic field potential in CA1 area at 3 uM; format: tissue-based; conditions: Hippocampus
Procedure, shortened: (§3)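 Rat hippocampal slices perfused with medium containing 1.2 mM Mg2+; field EPSPs recorded in CA1 after electrical stimulation of Schaffer collaterals. Area, amplitude and half-width normalized to the 10 min baseline as 100%, reported as percent increase, mean ± SEM (n = 3–4).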

[7] = Drug uptake in mouse brain at 3 mg/kg, po qd after 20 mins by LC-MS/MS analysis; format: ADME, organism-based; set-up: dose 3 mg/kg, route oral; conditions: read-out: Drug uptake
Procedure, shortened: (§4)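 NMRI mice dosed orally, killed by decapitation 20 min later; brain and blood rapidly removed and frozen, compound quantified by LC−MS/MS. Brain in ng/g, plasma in ng/mL; n = 3.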

Rattus norvegicus [8] = species on record: Rattus norvegicus; assay: Positive allosteric modulation of AMPA receptor in rat hippocampal slice assessed as area of AMPA-mediated […] postsynaptic field potential in CA1 area at 3 uM; format: tissue-based; conditions: Hippocampus; procedure, shortened: as §3
Rattus norvegicus [9] = species on record: Rattus norvegicus; assay: Positive allosteric modulation of AMPA receptor in rat hippocampal slice assessed as area of AMPA-mediated […] postsynaptic field potential in CA1 area at 10 uM; format: tissue-based; conditions: Hippocampus; procedure, shortened: as §3
Hippocampus [10] = assay: Potentiation of tetanus-induced synaptic response in Wistar rat hippocampal dentate gyrus at 3 mg/kg, ip measured first 18 mins; format: functional, organism-based; set-up: dose 3 mg/kg
Procedure, shortened: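 Anesthetized Wistar rats, dosed ip at 3 or 10 mg/kg, n = 8 per group. Dentate gyrus responses evoked by perforant-path stimulation every 2 min, averaged over eight stimulations and normalized to the 60 min baseline. High-frequency tetanus given 1 h after dosing, with recording for 3 h. Potentiation duration judged per group against the 6 min pre-tetanus period.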

Hippocampus [11] = assay: Potentiation of tetanus-induced synaptic response in Wistar rat hippocampal dentate gyrus at 3 mg/kg, ip measured during 42 mins; format: functional, organism-based; set-up: dose 3 mg/kg
Mus musculus = assay: Increase in object recognition task in CD1 mouse at 1 mg/kg, po after 24 hrs; format: functional, organism-based; set-up: dose 1 mg/kg
Procedure, shortened: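 Three-session test (habituation, familiarization, recognition) given at 24 h intervals in CD1 mice, compound given orally 1 h before each session. Durations of exploring new versus familiar objects recorded; mean + SEM, paired Student's t test versus familiar object.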

Rattus norvegicus [12] = species on record: Rattus norvegicus; assay: Positive allosteric modulation of AMPA receptor in rat hippocampal slice assessed as amplitude of AMPA-mediated […] postsynaptic field potential in CA1 area at 3 uM; format: tissue-based; conditions: Hippocampus; procedure, shortened: as §3
Rattus norvegicus [13] = species on record: Rattus norvegicus; assay: Positive allosteric modulation of AMPA receptor in rat hippocampal slice assessed as half-width of AMPA-mediated […] postsynaptic field potential in CA1 area at 10 uM; format: tissue-based; conditions: Hippocampus; procedure, shortened: as §3
Rattus norvegicus [14] = species on record: Rattus norvegicus; assay: Positive allosteric modulation of AMPA receptor in rat hippocampal slice assessed as amplitude of AMPA-mediated […] postsynaptic field potential in CA1 area at 10 uM; format: tissue-based; conditions: Hippocampus; procedure, shortened: as §3
Hippocampus [15] = assay: Potentiation of high-frequency stimulation-induced synaptic response in Wistar rat hippocampal dentate gyrus assessed as excitatory postsynaptic field potential at 10 mg/kg, ip after 3 hrs; format: functional, organism-based; set-up: dose 10 mg/kg; procedure, shortened: as §2
Hippocampus [16] = assay: Potentiation of high-frequency stimulation-induced synaptic response in Wistar rat hippocampal dentate gyrus assessed as excitatory postsynaptic field potential at 3 mg/kg, ip after 3 hrs; format: functional, organism-based; set-up: dose 3 mg/kg; procedure, shortened: as §2
[17] = Drug uptake in mouse plasma at 3 mg/kg, po qd after 20 mins by LC-MS/MS analysis; format: ADME, organism-based; set-up: dose 3 mg/kg, route oral; procedure, shortened: as §4
[18] = Ratio of drug level in mouse brain to plasma at 3 mg/kg, po qd after 20 mins by LC-MS/MS analysis; format: ADME, organism-based; set-up: dose 3 mg/kg, route oral
Procedure, shortened: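 Oral dosing in NMRI mice, 20 min before decapitation; brain and plasma levels measured by LC−MS/MS (n = 3), ratio taken as [brain]/[plasma] in mL/g.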

Compound | Emax (Primary neuron [1]) | EC50 [2] | Activity (Primary neuron [3]) | Activity (Rattus norvegicus [4]) | also measured
O=S1(=O)NCN(C2CC2)c2cccnc21 | 10 | 1.5 µM | 0.35 µM | 323% | –
O=S1(=O)NCN(C2CC2)c2ccc(F)cc21 | 15 | 0.9 µM | 0.27 µM | – | Kd (Glutamate receptor 2): 0.35 µM
O=S1(=O)NCN(C2CC2)c2c(Cl)cccc21 | > 3 | – | 27.1 µM | 196% | –
O=S1(=O)NCN(C2CC2)c2cccc(Cl)c21 | > 9 | – | 2 µM | 352% | –
O=S1(=O)NCN(C2CC2)c2ncccc21 | > 4 | – | 13.9 µM | 221% | –
O=S1(=O)NCN(C2CC2)c2ccc(Cl)cc21 | 11 | 2.9 µM | 0.68 µM | 411% | Activity (Hippocampus [5]): Active; Activity (Rattus norvegicus [6]): 9%; concentration at 20 min [7]: 72.7 ng/g; Activity (Rattus norvegicus [8]): 10%; Activity (Rattus norvegicus [9]): 145%; Activity (Hippocampus [10]): Active; Activity (Hippocampus [11]): Active; Activity (Mus musculus): Active; Activity (Rattus norvegicus [12]): 5.3%; Activity (Rattus norvegicus [13]): 113%; Activity (Rattus norvegicus [14]): 58%; Activity (Hippocampus [15]): Active; Activity (Hippocampus [16]): Active; concentration at 20 min [17]: 64.7 ng/mL; Kp at 20 min [18]: 1.12
O=S1(=O)NCN(C2CC2)c2ncc(Cl)cc21 | > 7 | – | 2.4 µM | 276% | –
O=S1(=O)NCN(C2CC2)c2ccncc21 | > 11 | – | 4.4 µM | 330% | –
O=S1(=O)NCN(C2CC2)c2cc(Cl)ccc21 | > 5 | – | 5.2 µM | 327% | –
CCN1CNS(=O)(=O)c2cnccc21 | – | – | – | – | Kd (Glutamate receptor 2): 1200 µM
